Measured values from ChEMBL document CHEMBL3421581, “A solid-phase combinatorial approach for indoloquinolizidine-peptides with high affinity at D(1) and D(2) dopamine receptors” (Eur J Med Chem, 2015).
Active and inactive are the calls of the source. The calls are words filed in the database; no cut-off is given here.

Tests used:
[1] = target: D(2) dopamine receptor (Homo sapiens) (UniProt P14416); experiment: Antagonist activity at dopamine D2 receptor (unknown origin) transfected in CHO cells assessed as inhibition of YM09151-2 -induced downregulation of phosphorylated ERK1/2 level at 10 uM after 5 mins by Western blot analysis; format: cell-based
How it was run: (§1)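 D2R cDNA transiently transfected into CHO cells by Lipofectamine, used 48 h later. Cells were kept serum-free for 16 h, optionally pretreated 5 min with 1 μM YM 09151-2, then exposed to ligands for 5 min (combined condition used 10 μM test ligand). Lysed in ice-cold buffer, phospho-ERK1/2 read by infrared scanning. Means ± SEM, 3 experiments in duplicate, unpaired t-test vs basal.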

[2] = target: D(2) dopamine receptor (Homo sapiens) (UniProt P14416); experiment: Allosteric modulating activity at dopamine D2 receptor (unknown origin) expressed in sheep striatum membranes assessed as change in D2R antagonist [3H]-YM09151-2 Koff at 3 uM preincubated for 2 hrs followed by [3H]-YM09151-2 addition by rapid filtration and radioactivity counting; format: cell membranes; details: Membrane, in the assay text read “preincubated for 1 hr” for “preincubated for 2 hrs”
How it was run: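 Sheep striatal membranes (0.2 mg protein/mL) preincubated 1 h at 25 °C ± 3 μM test ligand in 50 mM Tris-HCl pH 7.4 with 10 mM MgCl2, then 1 nM [3H]-YM 09151-2 added. After 2 h, dissociation started with 10 μM unlabeled YM 09151-2. Total binding measured at intervals by GF/C filtration and scintillation counting. Nonspecific binding taken after 90 min with 10 μM YM 09151-2.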

[3] = target: D(2) dopamine receptor (Homo sapiens) (UniProt P14416); experiment: Displacement of [3H]-YM09151-2 from dopamine D2 receptor (unknown origin) expressed in sheep striatum membranes assessed as low affinity constant measured per mg of protein after 2 hrs by scintillation counting analysis; format: cell membranes; details: Membrane
How it was run: (§2)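 Sheep striatal membranes (0.2–0.5 mg protein/mL), 2 h at 25 °C in 50 mM Tris-HCl pH 7.4 with 10 mM MgCl2. Radioligand was [3H]-SCH 23390 for D1R (nonspecific: 50 μM SCH 23390) or [3H]-YM 09151-2 for D2R (nonspecific: 50 μM raclopride). Competitor tested at 9 concentrations, 1 nM–50 μM, in triplicate. Total binding fitted by nonlinear regression to a two-site model. Means ± SD of three experiments.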

[4] = target: D(2) dopamine receptor (Homo sapiens) (UniProt P14416); experiment: Displacement of [3H]-YM09151-2 from dopamine D2 receptor (unknown origin) expressed in sheep striatum membranes assessed as high affinity constant measured per mg of protein after 2 hrs by scintillation counting analysis; format: cell membranes; details: Membrane; how it was run: as §2
[5] = target: D(2) dopamine receptor (Homo sapiens) (UniProt P14416); experiment: Agonist activity at dopamine D2 receptor (unknown origin) transfected in CHO cells assessed as increase in ERK1/2 phosphorylation after 5 mins by Western blot analysis; format: cell-based; how it was run: as §1

Sequence of D(2) dopamine receptor (Homo sapiens) (P14416 whole entry): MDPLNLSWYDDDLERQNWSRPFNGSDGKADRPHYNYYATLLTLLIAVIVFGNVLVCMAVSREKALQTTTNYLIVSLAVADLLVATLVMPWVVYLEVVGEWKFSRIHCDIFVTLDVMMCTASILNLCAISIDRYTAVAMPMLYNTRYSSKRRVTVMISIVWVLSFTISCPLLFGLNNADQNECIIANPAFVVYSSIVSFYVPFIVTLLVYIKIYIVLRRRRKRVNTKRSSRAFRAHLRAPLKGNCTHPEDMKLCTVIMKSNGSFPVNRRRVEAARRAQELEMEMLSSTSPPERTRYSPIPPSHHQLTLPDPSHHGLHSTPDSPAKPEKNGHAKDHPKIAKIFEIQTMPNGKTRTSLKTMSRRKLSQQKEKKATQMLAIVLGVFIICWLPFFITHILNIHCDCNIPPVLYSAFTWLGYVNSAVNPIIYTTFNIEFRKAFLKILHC

Row | SMILES | inhibition [1] | Activity [2] | Activity [3] | Activity [4] | Activity [5]
1 | NCCCC[C@H](NC(=O)[C@H](Cc1ccc(F)c(F)c1)NC(=O)[C@H]1CCCN1C(=O)CCCCCNC(=O)[C@H]1CC[C@@H]2c3[nH]c4ccccc4c3CCN2C1)C(N)=O | inactive | inactive | 0.12 pmol | 0.04 pmol | Dose-dependent effect
2 | NCCCC[C@H](NC(=O)[C@H](Cc1ccc(F)c(F)c1)NC(=O)[C@H]1CCCN1C(=O)CCCCCNC(=O)[C@@H]1CC[C@H]2c3[nH]c4ccccc4c3CCN2C1)C(N)=O | – | – | 0.12 pmol | 0.06 pmol | –
